# S100A4 inh HTS: S100A4-myosin IIA interaction inhibition. S100A4/TAMRA-MyoIIA peptide fluorescence polarization. inhibition, % at 10.7 µM. hit rate 0.14% among 360,000;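 active = mean inhibition of at least 70% across replicates, with every replicate also reaching that level; inconclusive = mean inhibition reaches 70% but some replicates fall short; inactive = mean inhibition below 70%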
# Target sequence (P26447 whole entry, looked up): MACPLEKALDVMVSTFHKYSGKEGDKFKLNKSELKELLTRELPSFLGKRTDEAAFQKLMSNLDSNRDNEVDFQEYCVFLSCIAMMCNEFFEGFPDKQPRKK
#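 Material: S100A4 monomer protein | Medium: HEPES pH 7.2 with CaCl2, KCl, NaCl, DTT, Triton | Reagent: Labelled myosin peptide probe, 5 nM | Doses: One dose per compound | Times: 5 min incubation before reading | Benchmarks: Neutral control DMSO, positive control TFP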
# HIV Env fusion: HIV envelope-mediated fusion inhibition; HeLa-JRFL Env/CEM21 cell fusion, luciferase; inhibition, % at 12.3 µM; hit rate 1.1% among 360,000; AID 651610;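 active = mean replicate inhibition score of at least 50 and every replicate individually at or above 50; inconclusive = only one of the two criteria met; inactive = mean below 50 and not all replicates reaching 50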;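 note: 0% = plate neutral controls and 100% = maraviroc near 300 nM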
# FGF22 binding: binders of recombinant human FGF22 by thermal shift | hit rate 1.5% among 340,000 | Q9HCT0 | SYPRO orange fluorescence; percent of sucrose octasulfate shift, DMSO zero | activity (Tm shift, normalised), % at 9.99 µM;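 active = mean Tm shift, scaled 0 neutral to 100 positive control, at about 1.3% or above, every replicate too, limit read from the data; inconclusive = no clear call, values can overlap the other calls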
# E-selectin induc: E-selectin induction on HUVECs; P16581; HUVEC E-selectin immunofluorescence imaging; normalized: neutral wells 0, TNF-alpha wells 100; activation, % at 7.58 µM; hit rate 0.37% among 260,000;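 active = mean E-selectin-positive cell signal at least 10% of the positive control, reached in at least 60% of replicates, without over 20% cell loss; inconclusive = no rule given, readout overlaps actives, possibly toxicity-flagged; inactive = the rest, including those meeting only one limit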
# Target sequence (P16581 whole entry, looked up): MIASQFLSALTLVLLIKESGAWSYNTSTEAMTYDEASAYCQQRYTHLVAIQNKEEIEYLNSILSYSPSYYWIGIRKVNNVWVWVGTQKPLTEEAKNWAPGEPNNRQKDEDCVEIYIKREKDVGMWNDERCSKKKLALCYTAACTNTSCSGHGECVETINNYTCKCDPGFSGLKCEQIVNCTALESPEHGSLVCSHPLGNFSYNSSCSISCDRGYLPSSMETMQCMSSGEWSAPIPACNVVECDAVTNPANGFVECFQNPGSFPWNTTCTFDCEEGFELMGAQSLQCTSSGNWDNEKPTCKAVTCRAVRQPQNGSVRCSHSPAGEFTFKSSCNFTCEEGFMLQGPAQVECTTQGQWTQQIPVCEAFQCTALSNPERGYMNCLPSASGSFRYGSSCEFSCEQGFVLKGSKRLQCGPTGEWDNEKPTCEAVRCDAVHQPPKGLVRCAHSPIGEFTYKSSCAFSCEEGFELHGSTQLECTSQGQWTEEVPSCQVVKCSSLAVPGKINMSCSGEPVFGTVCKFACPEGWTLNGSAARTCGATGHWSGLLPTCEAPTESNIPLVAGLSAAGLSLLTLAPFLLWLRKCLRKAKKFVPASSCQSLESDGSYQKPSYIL
#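 Read-out: % PE-positive cells | Test system: HUVEC | Doses: One compound dose added by pin transfer | Buffer or medium: EGM-2 over gelatin coat | Signal: Immunofluorescence imaging | Benchmarks: TNF-alpha, DMSO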
# F508del corr: CFTR F508del correction in bronchial cells; CFBE cells, YFP halide quenching; stimulated with forskolin plus potentiator P3; % fluorescence drop versus neutral controls; activity (quench increase), % at 7.58 µM; hit rate 0.36% among 350,000;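 active = mean added fluorescence quench of at least 8% versus neutral control, with both replicates also reaching 8%; inconclusive = only one of the mean or replicate conditions met; inactive = mean below 8% and not both replicates reaching 8%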;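 note: cells transiently co-express mutant CFTR-F508del with the halide-sensitive YFP; corrector assay measuring rescue of mutant channel to the surface after 24 h compound exposure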
# The depositor's hits bear a star; ? = inconclusive; / = not tested or not shown; [ ] = remark or other dose. Hits are enriched below; roughly 2.7% of the tested compounds scored in any of these assays.
SMILES,S100A4 inh HTS,HIV Env fusion,FGF22 binding,E-selectin induc,F508del corr
Cc1cc(C)n2nc(-c3ccc(F)cc3)cc2n1,-1.6,-228.2,0.2,-0.2,-1.3
O=C(CCCN1C(=O)S/C(=C\c2ccccc2)C1=O)NNC(=O)c1ccccc1O,-5.0,71.2*,0.2,-3.0,-2.1
C[C@H]1CN([C@@H](C)CO)C(=O)c2cc(NC(=O)Nc3ccc4c(c3)OCO4)ccc2O[C@H]1CN(C)C,56.8,/,0.0,-8.2,-3.3
CN(Cc1cn(C)nc1-c1ccccc1F)Cc1nccn1C,-0.4,-9.0,0.2,/,-1.3
COc1ccc(-c2ccccc2[C@H]2[C@@H]3C=CC[C@@H](C)[C@@H]3C(=O)N2Cc2ccccc2)cc1,3.9,125.6*,-0.1,/,1.7
COc1ccc(CCNC(=O)CN(c2cc([N+](=O)[O-])ccc2OC)S(C)(=O)=O)cc1,0.7,14.4,43.5*,-0.3,3.7
Cc1ccc(NC(=O)c2ccco2)c([N+](=O)[O-])c1,-2.4,-94.5,43.5*,/,5.5
Cn1c(C2=C(O)CN(c3ccccc3)C2=N)nc2ccccc21,-3.6,-11.6,44.3*,/,4.2
COc1ccc2c3c(n(C)c2c1)[C@H](CO)N(C(C)=O)CC31CN(Cc2nccs2)C1,7.2,/,0.2,-0.3,6.5
OCCCNC(=S)Nc1ccc(Oc2ccccc2)cc1,-2.6,-4.3,43.5*,/,1.0
O=c1cc(-c2ccc(O)c(-c3c(O)cc(O)c4c(=O)cc(-c5ccc(O)cc5)oc34)c2)oc2cc(O)cc(O)c12,2.1,/,44.8*,0.0,3.3
O=C(C[C@@H]1CC[C@H]2[C@@H](COC[C@@H](O)CN2Cc2ccccc2)O1)NCCc1ccccc1,-6.5,/,/,0.0,2.9
O=C1CC(C(=O)N(c2ccccc2)C(C(=O)NC2CCCC2)c2ccncc2)CS1 (stereo not given),26.7,9.8,0.2,-0.2,-3.3
O=C1CNC[C@H]2[C@H](c3ccc(C#CC4CCCCC4)cc3)[C@@H](CO)N12,8.6,/,/,0.0,3.8
CC(NC(=O)C1CCCC1)c1ccccc1 (stereo not given),-2.5,1.8,-0.3,/,-3.1
O=C(Nc1ccccc1F)N[C@H]1CC[C@@H](CCNC(=O)C2CCC2)O[C@H]1CO,-37.2,-5.1[16.7 µM],-0.1,-0.9,0.1
C/C(=N\NC(=O)c1ccc(NS(=O)(=O)c2cccs2)cc1)c1ccc(Cl)cc1,/,-11.7,/,/,/
C=C(C)CCC(C)N1CCC(n2nccc2NC(=O)CCOc2ccccc2)CC1 (stereo not given),-26.2,/,0.0,43.5*,-1.0
C[C@@H]1CN([C@@H](C)CO)S(=O)(=O)c2ccc(/C=C/c3ccccc3)cc2O[C@H]1CN(C)Cc1ccc(C(=O)O)cc1,2.7,-10.0[16.7 µM],1.1,-0.1,3.7
C=CCOC(=O)C1=C(C)NC(SCC(=O)Nc2ccc(C)c(Cl)c2)=C(C#N)C1c1ccco1 (stereo not given),/,55.4*,/,/,/
COc1ccc(NC(=O)Nc2ccc3c(c2)CC(=O)N([C@H](C)CO)C[C@@H](C)[C@H](CN(C)Cc2ccc(Oc4ccccc4)cc2)O3)cc1,9.2,60.0*[16.7 µM],0.1,0.4,0.5
Cc1ccc(S(=O)(=O)Nc2ccc3c(c2)C(=O)N([C@H](C)CO)C[C@@H](C)[C@H](CN(C)Cc2ccc4c(c2)OCO4)O3)cc1,-3.6,/,0.0,-0.6,-0.4
O=C(Nc1ccc(-n2ccc(C(F)(F)F)n2)cc1)Nc1cccc(Cl)c1,-3.4,-29.3,0.0,1.3,4.1
CCOC(=O)c1c(C)[nH]c(C)c1C(=O)COC(=O)c1ccc(OC)cc1,2.9,17.8,1.1,3.2,-3.9
Cc1ccc(-c2ccc3c(c2)O[C@H](CN(C)C(=O)C2CCCCC2)[C@H](C)CN([C@H](C)CO)S3(=O)=O)cc1,/,-5.4[16.7 µM],/,-0.5,-1.9
SMILES,S100A4 inh HTS,HIV Env fusion,FGF22 binding,E-selectin induc,F508del corr
C[C@H]1CCCCO[C@H](CN(C)C(=O)Nc2ccc(C(F)(F)F)cc2)[C@@H](C)CN([C@@H](C)CO)C(=O)c2cc(NS(C)(=O)=O)ccc2O1,-17.6,48.1[16.7 µM],-0.9,0.1,1.2
C=CCN1C(=O)[C@@]2(O[C@@H](CCn3cc(CCO)nn3)[C@H]([Si](C)(C)c3ccc(OC)cc3)[C@H]2C)c2cc(N3CCOC3=O)ccc21,-61.3,-24.8[16.7 µM],-0.2,/,3.4
COc1ccc(C(=O)N2CCN(c3ccc([N+](=O)[O-])c(NCCc4ccc(OC)c(OC)c4)c3)CC2)cc1,/,76.8*,/,/,/
C[C@@H]1CN([C@H](C)CO)C(=O)Cc2cc(NC(=O)Nc3ccccc3)ccc2O[C@@H]1CN(C)C,0.6,1.2[16.7 µM],0.0,45.5*,1.3
COc1ccc(NC(=O)CSc2nnc(Cc3cccs3)n2C)cc1,-1.2,12.7,0.2,0.2,10.3*
Cc1ccc(S(=O)(=O)NCc2ccncc2)cc1C,-5.3,-1.3,0.2,-1.2,-1.3
COC(=O)c1ccc(/C=N/Nc2nc(C)c(C)s2)cc1,-15.0,-108.4,-0.1,/,-0.4
CCCNC(=O)Nc1ccc2c(c1)C(=O)N(C)[C@@H]1CC[C@@H](CC(=O)NCC3CCCCC3)O[C@@H]1CO2,51.8,2.0[16.7 µM],0.0,0.0,-3.0
Cc1ccc2cc(C#N)c(NCCNC(=O)C3CCC3)nc2c1C,/,106.0*,/,/,/
Nc1ccc2cc3ccccc3cc2c1,8.8,/,0.2,/,-2.3
CCCc1cnc(Nc2nc(C(N)Cc3ccc(OC)cc3)cs2)nc1 (stereo not given),13.4,-48.5,0.0,1.3,1.4
CCCOc1ccc(C2C(=O)N(C3CCCCCC3)CC(=O)N2Cc2ccco2)cc1OC (stereo not given),/,58.5*,/,/,/
CN1CCN(C(=O)C[C@@H]2CC[C@@H]3[C@H](COC[C@H](O)CN3C(=O)c3ccc(F)cc3)O2)CC1,-5.8,/,0.0,0.0,0.6
O=C(Nc1ccc(F)cc1)c1cc(-c2ccccc2)no1,2.5,4.8,43.1*,/,-2.7
CO[C@H]1CN(C)C(=O)c2cc(NC(=O)Nc3ccc(C(F)(F)F)cc3)ccc2OC[C@H](C)NC[C@H]1C,136.0*,12.9[16.7 µM],-1.1,0.1,0.4
CC1(C)NC(=O)N(CCCCOc2ccc(Cl)cc2)C1=O,/,10.5,/,/,/

# Compound activity as filed in PubChem.
